High-throughput results: PubChem BioAssay, several laboratories
KCNQ1 pot: potentiators or activators of human KCNQ1 potassium channel | P51787 | CHO-K1 KCNQ1, thallium flux FluxOR fluorescence; active compounds read high | B-score at 10 µM | 310,000 tested, 0.35% active | AID 2648;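 active = fluorescence ratio B-score, a plate-corrected score, at least three library SD, with initial intensity B-score within 5 SD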
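System: Stable KCNQ1 CHO-K1 line | Incubation: 90 min dye loading and 20 min compound exposure, both at room temperature | Measure: Ratio B score | Medium: Assay buffer for compound exposure, DMSO matched across wells | Compound dosing: Single-concentration screen | Probe or stimulus: K+/Tl+ depolarizing stimulus | Measured by: Kinetic FluxOR fluorescence, 10 s baseline plus 110 s post-stimulus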
AI-2 QS modul: modulates the Vibrio harveyi AI-2 quorum sensing system; Vibrio harveyi JMH597 AI-2 luminescence/OD600 ratio, 9 h; active compounds read low; strain lacks LuxN and CqsS sensors; 0 = neutral-control median; activity change, % at 7.5 µM; 300,000 tested, 0.4% active; AID 2094; in the data active = activity change below about -75%, passing the limit was not always enough; inconclusive = no clear call, values can overlap the other calls;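 note: luminescence divided by OD600 gain over 9 h not by final OD600 alone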
KCC2 mod: modulates chloride dependent transport by human KCC2 | Q9H2X9 | KCC2 cells, thallium flux FluoZin-2 fluorescence | B-score of Tl+ flux slope (higher = more flux/activation; lower = inhibition) at 10 µM | 190,000 tested, 2.2% active | AID 1456;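 active = thallium flux slope and its plate-corrected score both differing from the plate sample mean at a set confidence after two filtering rounds, in either direction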;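 note: slope of fluorescence scaled to starting intensity during 10 to 20 s after thallium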
Target sequence (Q9H2X9 whole entry, looked up): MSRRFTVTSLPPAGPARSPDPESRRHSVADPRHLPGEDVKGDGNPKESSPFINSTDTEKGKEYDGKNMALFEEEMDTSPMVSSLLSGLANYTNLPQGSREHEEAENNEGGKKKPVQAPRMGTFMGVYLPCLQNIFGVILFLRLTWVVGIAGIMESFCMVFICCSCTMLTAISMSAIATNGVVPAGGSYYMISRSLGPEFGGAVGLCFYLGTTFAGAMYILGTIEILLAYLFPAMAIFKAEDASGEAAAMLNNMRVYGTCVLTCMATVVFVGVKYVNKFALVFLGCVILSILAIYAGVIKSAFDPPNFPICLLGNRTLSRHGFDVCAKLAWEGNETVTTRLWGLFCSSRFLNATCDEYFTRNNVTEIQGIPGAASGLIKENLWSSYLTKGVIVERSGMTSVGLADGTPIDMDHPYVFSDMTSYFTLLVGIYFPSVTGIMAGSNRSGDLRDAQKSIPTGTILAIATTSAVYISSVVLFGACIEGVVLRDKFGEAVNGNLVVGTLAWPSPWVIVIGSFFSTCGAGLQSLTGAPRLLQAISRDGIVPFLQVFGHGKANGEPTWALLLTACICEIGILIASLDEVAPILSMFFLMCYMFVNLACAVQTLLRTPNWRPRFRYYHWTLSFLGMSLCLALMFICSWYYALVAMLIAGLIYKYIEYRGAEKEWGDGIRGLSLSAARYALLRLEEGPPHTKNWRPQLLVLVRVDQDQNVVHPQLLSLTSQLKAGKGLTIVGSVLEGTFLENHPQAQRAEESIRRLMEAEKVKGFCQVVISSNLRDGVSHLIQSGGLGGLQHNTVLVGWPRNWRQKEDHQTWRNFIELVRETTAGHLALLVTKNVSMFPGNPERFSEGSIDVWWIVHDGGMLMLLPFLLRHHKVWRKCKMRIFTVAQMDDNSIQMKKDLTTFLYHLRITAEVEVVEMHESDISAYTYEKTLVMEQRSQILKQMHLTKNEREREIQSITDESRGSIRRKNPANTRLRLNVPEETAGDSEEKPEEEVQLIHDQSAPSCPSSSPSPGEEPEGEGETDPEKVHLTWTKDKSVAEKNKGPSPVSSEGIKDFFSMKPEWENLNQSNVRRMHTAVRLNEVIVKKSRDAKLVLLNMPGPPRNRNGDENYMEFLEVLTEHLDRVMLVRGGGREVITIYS
hERG rescue: hERG (human) protection from proarrhythmic block; 310,000 tested, 0.51% active; Q12809; AID 1511; activation (rescue from dofetilide block), less the hit threshold, % at 10 µM; CHO-hERG, FluxOR thallium flux, dofetilide IC70 present;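 active = activation above the mean of controls blocked by dofetilide plus 5 SD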;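 note: thallium influx through hERG after potassium depolarization seen as dye fluorescence rise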
KCNQ1 block: human KCNQ1 channel inhibition; P51787; CHO-K1 KCNQ1, FluxOR thallium flux fluorescence; active compounds read high; B-score at 10 µM; 310,000 tested, 1.3% active;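 active = compounds whose thallium flux B-score, printed positive for inhibition, exceeds three library SD while starting fluorescence stays within three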;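 note: channel opened by potassium depolarization with thallium stimulus after 20 min compound exposure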
SUMO Mot1 rescue: blocks SUMOylation pathway, rescuing yeast Mot1-301 growth; growth rescue, % at 18.8 µM; S. cerevisiae Mot1-301 growth rescue, ATP luminescence, 38.5C; percent above DMSO median, 100 means doubled; AID 2716; 320,000 tested, 1% active;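 active = every valid replicate shows activation above 250% relative to neutral control wells; inactive = the rest, any valid replicate at or below 250%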
JMH597 growth rt: retest: blocks Vibrio harveyi JMH597 growth. AID 2726. shares compounds with AI-2 QS modul. OD600 absorbance, 9 h; lacks LuxN and CqsS sensors. 750 tested, 1% active. growth inhibition, % at 7.5 µM;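 active = every replicate shows growth inhibition above 50%; inconclusive = at least half, but not all, replicates pass that cutoff; inactive = fewer than half of replicates pass it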
BB721 lum counter: retest counter-screen: BB721 constitutive quorum sensing luminescence decrease. shares compounds with AI-2 QS modul. Vibrio harveyi BB721 luminescence, 9 h. inhibition, % at 7.5 µM. 750 tested, 95% active. AID 2727;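 active = inhibition above about 80% in every replicate, not just on average, limit read from the data; inconclusive = at least half of replicates past the limit, but not all; inactive = fewer than half of replicates past the limit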
BB721 growth: retest Vibrio harveyi BB721 growth inhibition | OD600 absorbance, 9 h | growth inhibition, % at 7.5 µM | shares compounds with AI-2 QS modul | AID 2728 | 750 tested, 3% active;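 active = every replicate shows growth inhibition above 50%; inconclusive = at least half but not all replicates above 50% inhibition; inactive = under half of replicates above 50% inhibition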
JMH597 AI-2 mod: Vibrio harveyi AI-2 signaling luminescence modulation – JMH597 strain, confirmation. shares compounds with AI-2 QS modul. Vibrio harveyi JMH597 AI-2 quorum sensing luminescence, 9 h; luxN and CqsS knockout, AI-2 only. inhibition, % at 7.5 µM. 750 tested, 97% active. AID 2736;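 active = every replicate shows more than 75% inhibition of signal versus neutral control wells; inconclusive = half to three quarters of replicates exceed 75% inhibition; inactive = fewer than half of replicates exceed 75% inhibition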
Large screens that a line does not name were inactive (follow-up assays come after a bar, where shown). The list is not random: actives were taken first. Their share in the collection is about 4.2%.

Cc1ccc[n+](CC(=O)Nc2cc(C(F)(F)F)ccc2N2CCOCC2)c1	none
C=CCn1c(=O)[nH]c2cc(C(=O)N3CC=C(c4ccccc4)CC3)ccc2c1=O	none
Oc1oc(-c2ccccc2)nc1C=NCc1ccccc1	AI-2 QS modul inconclusive | JMH597 growth rt inactive | BB721 lum counter 92.9 | BB721 growth inactive | JMH597 AI-2 mod 95.3
Cc1c(C(C)NC(=O)c2cc(COc3cccc4cnccc34)on2)cnn1C (stereo not given)	AI-2 QS modul -81.1 (no result: KCC2 mod) | JMH597 growth rt inactive | BB721 lum counter 80.5 | BB721 growth inactive | JMH597 AI-2 mod 87.7
Cc1cccc(-c2oc3ccc(-c4ccc5c(c4)OCO5)cc3c2C(=O)OCc2ccc(O)cc2)c1	none (no result: KCC2 mod)
O=C(COc1cccc(C(F)(F)F)c1)Nc1ccc(S(=O)(=O)N2CCCC2)cc1	AI-2 QS modul -93 | JMH597 growth rt inactive | BB721 lum counter 98 | BB721 growth inactive | JMH597 AI-2 mod inconclusive
C[C@@]12C(=O)Nc3cc(F)ccc3C(=O)N1[C@H]1c3cc(Br)ccc3OC[C@@H]1[C@@H]2c1ccccc1	none (no result: KCNQ1 pot, AI-2 QS modul, KCC2 mod, hERG rescue, KCNQ1 block)
Cc1ccc(CNC(=O)/C=C/c2cccs2)cc1	AI-2 QS modul -96.2 | JMH597 growth rt inactive | BB721 lum counter 98.6 | BB721 growth inactive | JMH597 AI-2 mod 99.0
Nn1c(SCC(=O)Nc2cccnc2Cl)nnc1-c1ccccc1	none (no result: KCNQ1 pot, AI-2 QS modul, KCC2 mod, hERG rescue, KCNQ1 block)
CSc1ccc(Cl)c(C(=O)Nc2ccc(OCC(N)=O)cc2)c1	AI-2 QS modul inconclusive | JMH597 growth rt inactive | BB721 lum counter inactive | BB721 growth inactive | JMH597 AI-2 mod inactive
COc1ccc(NC(=O)C2CCN(S(=O)(=O)c3cn(C)nc3C)CC2)cc1	none (no result: KCC2 mod)
Clc1cccc(CSc2ccc(-c3cccnc3)nn2)c1	AI-2 QS modul -91.3 | JMH597 growth rt inactive | BB721 lum counter 97.2 | BB721 growth inactive | JMH597 AI-2 mod 98.0
Cc1cccc(NC(=O)CSc2ncnc3sc(C)c(C)c23)n1	none (no result: KCC2 mod)
Cc1nn(CC(=O)Nc2ccc(C(=O)N3CCCCC3)cc2)c(=O)c2ccccc12	AI-2 QS modul -82 (no result: KCC2 mod) | JMH597 growth rt inactive | BB721 lum counter 93 | BB721 growth inactive | JMH597 AI-2 mod 94
c1ccc(OCc2cc(-c3ccccc3)no2)cc1	AI-2 QS modul -96.3 | JMH597 growth rt inactive | BB721 lum counter 99.5 | BB721 growth inactive | JMH597 AI-2 mod 99.6
c1ccc(NCCCNc2ccccc2)cc1	AI-2 QS modul -80.8 | JMH597 growth rt inactive | BB721 lum counter 93.1 | BB721 growth inactive | JMH597 AI-2 mod 92.6
COC(=O)C(Cc1c[nH]c2ccccc12)NC(=O)c1cc(-c2ccc(OC)c(OC)c2)oc1C (stereo not given)	none
Clc1ccc(-c2nnc(CCc3ccccc3)o2)c(Cl)c1	AI-2 QS modul -90 | JMH597 growth rt inactive | BB721 lum counter 97 | BB721 growth inactive | JMH597 AI-2 mod 98
Nn1c(SCC(=O)Nc2ccc(OC(F)F)cc2)nnc(Cc2ccccc2)c1=O	AI-2 QS modul -91.9 (no result: KCC2 mod) | JMH597 growth rt inactive | BB721 lum counter 96.3 | BB721 growth inconclusive | JMH597 AI-2 mod 97.1
O=C(/C=C/c1ccco1)NCc1ccc(F)cc1	AI-2 QS modul -84.8 | JMH597 growth rt inactive | BB721 lum counter 94.4 | BB721 growth inactive | JMH597 AI-2 mod 95.8
O=c1[nH]c(NCCO)nc2c1C1(CCCC1)Cc1ccccc1-2	none
O=C(C1CCN(S(=O)(=O)c2c(Cl)cccc2Cl)CC1)N1CCCCCCC1	none (no result: KCC2 mod)
CCCCNC(=O)N(C)c1nc2ccccc2s1	none
O=C(Oc1ccc2c(=O)c(Oc3ccc4ccccc4c3)coc2c1)c1cccnc1	AI-2 QS modul -89.2 | JMH597 growth rt inactive | BB721 lum counter 96.6 | BB721 growth inconclusive | JMH597 AI-2 mod 97.3
C/C(=N/NC(=O)c1cccc(C)c1)c1c(O)cc(C)oc1=O	none
Cc1ccc(NC(=O)CN2C(=O)C(=O)N(C3CCCC3)C2=O)c(Cl)c1	none (no result: KCNQ1 pot, AI-2 QS modul, KCC2 mod, hERG rescue, KCNQ1 block)
CCN1CCN(c2ccc(Nc3ccnc4ccccc34)cc2)CC1	none (no result: KCNQ1 pot, AI-2 QS modul, KCC2 mod, hERG rescue, KCNQ1 block)
O=C(NCCOc1ccccc1)c1cc2ccccc2o1	AI-2 QS modul -82 | JMH597 growth rt inactive | BB721 lum counter 87 | BB721 growth inactive | JMH597 AI-2 mod 92
CCCCNC(=O)COC(=O)c1ccc(NS(=O)(=O)c2ccc3c(c2)OCCO3)cc1	AI-2 QS modul -92.4 | JMH597 growth rt inactive | BB721 lum counter 97.5 | BB721 growth inactive | JMH597 AI-2 mod 99.3
Cc1c(O)ccc(C(=O)COc2ccccc2F)c1O	AI-2 QS modul inconclusive (no result: KCC2 mod) | JMH597 growth rt inactive | BB721 lum counter 88.6 | BB721 growth inactive | JMH597 AI-2 mod 92.5
CCOc1ccc2ncc(C(=O)c3ccc(OC)cc3)c(N3CCN(CC)CC3)c2c1	none
COc1ccc(N2CCN(C(c3ccc4ncccc4c3)c3nnnn3C(C)C)CC2)cc1 (stereo not given)	none
Cc1ccc(O)c(NC(=O)CSc2ccc(Cl)cc2)c1	AI-2 QS modul -87.1 | JMH597 growth rt inactive | BB721 lum counter 93.4 | BB721 growth inactive | JMH597 AI-2 mod 95.1
COC(=O)c1cccc(NC(=O)NC23CC4CC(CC(C4)C2)C3)c1	none (no result: SUMO Mot1 rescue)
c1ccc(SCc2cc(-c3ccccc3)no2)cc1	AI-2 QS modul -91.6 | JMH597 growth rt inactive | BB721 lum counter 98.6 | BB721 growth inactive | JMH597 AI-2 mod 98.9
Cn1cc(/C=C/c2cc[n+](C)cc2)c2cc(F)ccc21	none (no result: KCC2 mod)
Cc1cc(C(=O)OCC(=O)Nc2ccc(S(=O)(=O)N3CCOCC3)cc2)c(C)o1	AI-2 QS modul -91 | JMH597 growth rt inactive | BB721 lum counter 98 | BB721 growth inactive | JMH597 AI-2 mod 98
Cc1nn(CC(=O)Nc2ccc(S(N)(=O)=O)cc2)c(=O)c2ccccc12	AI-2 QS modul -84 (no result: KCC2 mod) | JMH597 growth rt inactive | BB721 lum counter 98 | BB721 growth inactive | JMH597 AI-2 mod 99
CC(=O)N1CCN(C(=S)NC(=O)C23CC4CC(CC(C4)C2)C3)CC1	none
O=C(COC(=O)Cc1ccc2c(c1)OCCO2)Nc1ccc(S(=O)(=O)N2CCCC2)cc1	AI-2 QS modul -92 | JMH597 growth rt inactive | BB721 lum counter 96 | BB721 growth inactive | JMH597 AI-2 mod 97
CCN(C(=O)COC(=O)/C=C/c1ccco1)C1CCCCC1	none (no result: KCNQ1 pot, AI-2 QS modul, KCC2 mod, hERG rescue, KCNQ1 block)
